Four compounds from ChEMBL document CHEMBL4118251 (J Med Chem, 2018) can be followed below.

The target of series [1] is T1, Gastric inhibitory polypeptide receptor (Homo sapiens, UniProt P48546).
T1 sequence (P48546 whole entry): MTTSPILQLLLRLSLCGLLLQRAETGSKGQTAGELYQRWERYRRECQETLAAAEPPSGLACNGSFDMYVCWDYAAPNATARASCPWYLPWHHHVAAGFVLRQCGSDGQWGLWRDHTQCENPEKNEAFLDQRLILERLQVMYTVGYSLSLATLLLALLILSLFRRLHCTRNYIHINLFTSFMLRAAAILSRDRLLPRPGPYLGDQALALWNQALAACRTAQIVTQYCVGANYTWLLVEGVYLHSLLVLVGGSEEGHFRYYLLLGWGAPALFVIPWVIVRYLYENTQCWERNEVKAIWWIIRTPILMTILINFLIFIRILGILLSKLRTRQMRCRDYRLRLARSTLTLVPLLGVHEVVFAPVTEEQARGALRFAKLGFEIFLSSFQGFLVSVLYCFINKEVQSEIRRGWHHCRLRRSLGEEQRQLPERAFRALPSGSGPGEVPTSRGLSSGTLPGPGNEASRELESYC
As to the kind of experiment: Agonist activity at human GIP receptor expressed in HEK293 cells assessed as cAMP accumulation after 30 mins by HTRF assay. Format: functional, cell-based. In general terms: Changes in cAMP serve as a functional read-out for many G protein-coupled receptors.

The target in series [2] is T2, Glucagon-like peptide 1 receptor (Homo sapiens, UniProt P43220). Put plainly: Displacement of [125I]GLP-1 from human GLP1R expressed in HEK293 cell membranes after 180 mins by microbeta counting method. The gist of the method: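 Membranes from HEK-293 cells expressing human GLP-1 receptor (1 μg protein/well) were coated on WGA SPA beads. […] The buffer was HEPES pH 7.4 with EDTA, NaCl, MgCl2, CaCl2, protease inhibitors and 0.1% BSA. Plates were read after a 180 min delay.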
T2 sequence (P43220 whole entry): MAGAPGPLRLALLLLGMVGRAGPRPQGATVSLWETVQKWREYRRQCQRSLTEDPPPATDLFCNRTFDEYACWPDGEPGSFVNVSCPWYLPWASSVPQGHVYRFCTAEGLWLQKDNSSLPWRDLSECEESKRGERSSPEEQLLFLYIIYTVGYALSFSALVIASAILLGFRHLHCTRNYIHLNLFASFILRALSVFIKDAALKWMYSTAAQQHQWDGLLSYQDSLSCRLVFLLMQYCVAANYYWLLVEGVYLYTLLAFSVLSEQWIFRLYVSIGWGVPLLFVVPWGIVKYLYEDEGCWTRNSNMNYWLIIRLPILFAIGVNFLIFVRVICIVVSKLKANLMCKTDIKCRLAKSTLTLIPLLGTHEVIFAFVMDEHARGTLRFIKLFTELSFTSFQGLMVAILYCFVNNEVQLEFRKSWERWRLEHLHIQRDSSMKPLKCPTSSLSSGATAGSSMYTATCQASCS
Background: Loss of bound radioactivity is the signal in a displacement assay; it reports binding, not function.

Series [3] can be described thus: Solubility in pH 4.5 acetate buffer at 10 mg/ml after 2 hrs by UPLC-UV analysis. Format: physicochemical. The gist of the method: (§1)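 Buffers were 100 mM sodium acetate pH 4.5 or 100 mM sodium phosphate pH 7.4, with or without 0.5% phenol. Solid peptide was dispersed at 10 mg/mL, with content corrected by UPLC-MS and ion chromatography, and gently agitated for 2 h. After centrifugation (15 min, 3000 rcf), the supernatant was diluted 1:10 and quantified by UPLC-UV against a DMSO standard curve.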

Series [4] is described as follows: Solubility in pH 4.5 acetate buffer at 10 mg/ml after 2 hrs in presence of 0.5% phenol by UPLC-UV analysis. The format is physicochemical. The gist of the method:
as §1

For series [5], the species on record is Homo sapiens. Put plainly: Selectivity ratio of EC50 for human glucagon receptor expressed in HEK293 cells to EC50 for human GLP1R expressed in HEK293 cells. The format is cell-based. In short, it runs like this: (§2)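 HEK293 lines stably expressing human or monkey receptor were detached with accutase. Cells were resuspended at 400 000 cells/mL in HBSS/20 mM HEPES/0.1% BSA/2 mM IBMX and exposed to peptide for 30 min at room temperature. cAMP was read by HTRF (665/620 nm) after 1 h lysis.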

Series [6] can be described thus: Solubility in pH 4.5 phosphate buffer at 10 mg/ml after 2 hrs in presence of 0.5% phenol by UPLC-UV analysis. Format: physicochemical.
In series [7] the target is T2, Glucagon-like peptide 1 receptor. As to the kind of experiment: Agonist activity at human GLP1R expressed in HEK293 cells assessed as cAMP accumulation after 30 mins by HTRF assay. The format is functional, cell-based.
Series [8] is described as follows: Solubility in pH 4.5 acetate buffer at 10 mg/ml after 2 hrs by UPLC-UV analysis.
The target in a further series is Glucagon receptor (Homo sapiens, UniProt P47871). Put plainly: Agonist activity at human glucagon receptor expressed in HEK293 cells assessed as cAMP accumulation after 30 mins by HTRF assay. Format: functional, cell-based.
Chain of Glucagon receptor (P47871 whole entry): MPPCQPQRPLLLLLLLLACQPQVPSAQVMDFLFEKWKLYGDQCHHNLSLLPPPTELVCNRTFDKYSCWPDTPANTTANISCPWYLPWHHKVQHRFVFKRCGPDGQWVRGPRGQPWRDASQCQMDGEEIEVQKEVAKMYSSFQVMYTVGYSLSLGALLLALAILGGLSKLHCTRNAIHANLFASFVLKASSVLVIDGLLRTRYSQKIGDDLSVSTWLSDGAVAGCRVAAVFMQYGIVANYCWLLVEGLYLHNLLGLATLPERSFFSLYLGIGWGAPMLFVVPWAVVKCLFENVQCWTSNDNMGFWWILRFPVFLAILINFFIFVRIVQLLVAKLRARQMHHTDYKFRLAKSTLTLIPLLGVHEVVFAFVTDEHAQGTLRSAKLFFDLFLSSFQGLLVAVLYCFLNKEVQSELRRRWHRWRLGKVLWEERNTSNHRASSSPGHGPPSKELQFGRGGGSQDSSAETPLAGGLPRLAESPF
Series [9] is filed under the species Homo sapiens. Put plainly: Selectivity ratio of EC50 for human GIP receptor expressed in HEK293 cells to EC50 for human GLP1R expressed in HEK293 cells. Format: cell-based. In short, it runs like this:
as §2

Peptide text beside a SMILES is read from it. Where only a bound is given, the exact number is not on record here.

Consider `CC[C@H](C)[C@H](NC(=O)[C@H](Cc1ccccc1)NC(=O)[C@H](CC(C)C)NC(=O)[C@H](CCCCN)NC(=O)[C@H](C)NC(=O)[C@H](CS)NC(=O)[C@H](CCC(N)=O)NC(=O)[C@H](CCC(=O)O)NC(=O)[C@H](CC(=O)O)NC(=O)[C@H](CC(C)C)NC(=O)[C@H](CCC(N)=O)NC(=O)[C@H](CCCCN)NC(=O)[C@H](CO)NC(=O)[C@H](CC(C)C)NC(=O)[C@@H](N)CC(=O)O)C(=O)N[C@@H](CCC(=O)O)C(=O)N[C@@H](Cc1c[nH]c2ccccc12)C(=O)N[C@@H](CC(C)C)C(=O)N[C@@H](C)C(=O)N[C@@H](C)C(=O)NCC(=O)NCC(=O)N1CCC[C@H]1C(=O)N[C@@H](CO)C(=O)N[C@@H](CO)C(=O)NCC(=O)N[C@@H](C)C(=O)N1CCC[C@H]1C(=O)N1CCC[C@H]1C(=O)N1CCC[C@H]1C(=O)N[C@@H](CS)C(N)=O` (H-DLSKQLDEQCAKLFIEWLAAGGPSSGAPPPC-NH2), for which the EC50 (commonly the midpoint of the concentration-response curve) in series [1] was > 100000 nM. In addition, in [2], the IC50 – broadly, the concentration that inhibits the measured activity by half – amounted to 1130 nM.
As for `CCCCCCCCCCCCCCCCC(=O)N[C@@H](CCC(=O)N[C@@H](CCC(=O)NCCCC[C@H](NC(=O)[C@H](CCC(N)=O)NC(=O)[C@H](CCCCN)NC(=O)[C@H](CO)NC(=O)[C@H](CC(C)C)NC(=O)[C@H](CC(=O)O)NC(=O)[C@H](CO)NC(=O)[C@@H](NC(=O)[C@H](Cc1ccccc1)NC(=O)[C@@H](NC(=O)CNC(=O)[C@H](CCC(N)=O)NC(=O)C(C)(C)NC(=O)[C@@H](N)Cc1cnc[nH]1)[C@@H](C)O)[C@@H](C)O)C(=O)N[C@@H](CC(=O)O)C(=O)N[C@@H](CCC(=O)O)C(=O)N[C@@H](CCC(N)=O)C(=O)N[C@@H](CCCNC(=N)N)C(=O)N[C@@H](C)C(=O)N[C@@H](CCCCN)C(=O)N[C@@H](CC(C)C)C(=O)N[C@@H](Cc1ccccc1)C(=O)N[C@H](C(=O)N[C@@H](CCC(=O)O)C(=O)N[C@@H](Cc1c[nH]c2ccccc12)C(=O)N[C@@H](CC(C)C)C(=O)NC(C)(C)C(=O)N[C@@H](C)C(=O)NCC(=O)NCC(=O)N1CCC[C@H]1C(=O)N[C@@H](CO)C(=O)N[C@@H](CO)C(=O)NCC(=O)N[C@@H](C)C(=O)N1CCC[C@H]1C(=O)N1CCC[C@H]1C(=O)N1CCC[C@H]1C(=O)N[C@@H](CO)C(N)=O)[C@@H](C)CC)C(=O)O)C(=O)O`, the solubility (commonly the dissolved amount per volume that the medium holds) at 2 h was ≥ 10000 µg/mL in [3], 1200 µg/mL in [4], ≥ 10000 µg/mL in series [6] and ≥ 10000 µg/mL in series [8]. The 50% effective concentration (EC50) in series [1] was 2.03 nM; in series [7] it was 0.0022 nM; on Glucagon receptor, 0.0276 nM. Also, in the series filed under Homo sapiens [5], the Ratio EC50 worked out at 13.
Regarding `CCCCCCCCCCCCCCCCCCC(=O)N[C@@H](CCC(=O)NCCCC[C@H](NC(=O)[C@H](CCC(N)=O)NC(=O)[C@H](CCCCN)NC(=O)[C@H](CO)NC(=O)[C@H](CC(C)C)NC(=O)[C@H](CC(=O)O)NC(=O)[C@H](CO)NC(=O)[C@@H](NC(=O)[C@H](Cc1ccccc1)NC(=O)[C@@H](NC(=O)CNC(=O)[C@H](CCC(N)=O)NC(=O)C(C)(C)NC(=O)[C@@H](N)Cc1cnc[nH]1)[C@@H](C)O)[C@@H](C)O)C(=O)N[C@@H](CC(=O)O)C(=O)N[C@@H](CCC(=O)O)C(=O)N[C@@H](CCC(N)=O)C(=O)N[C@@H](CCCNC(=N)N)C(=O)N[C@@H](C)C(=O)N[C@@H](CCCCN)C(=O)N[C@@H](CC(C)C)C(=O)N[C@@H](Cc1ccccc1)C(=O)N[C@H](C(=O)N[C@@H](CCC(=O)O)C(=O)N[C@@H](Cc1c[nH]c2ccccc12)C(=O)N[C@@H](CC(C)C)C(=O)NC(C)(C)C(=O)N[C@@H](C)C(=O)NCC(=O)NCC(=O)N1CCC[C@H]1C(=O)N[C@@H](CO)C(=O)N[C@@H](CO)C(=O)NCC(=O)N[C@@H](C)C(=O)N1CCC[C@H]1C(=O)N1CCC[C@H]1C(=O)N1CCC[C@H]1C(=O)N[C@@H](CO)C(N)=O)[C@@H](C)CC)C(=O)O`, the EC50 in series [1] turned out to be 0.102 nM; in series [7], 0.0014 nM; on Glucagon receptor, 0.0067 nM. In addition, the Ratio EC50 in the series filed under Homo sapiens [5] stood at 5; in the series filed under Homo sapiens [9], 73.
`CC[C@H](C)[C@H](NC(=O)[C@H](Cc1ccccc1)NC(=O)[C@H](CC(C)C)NC(=O)[C@H](CCCCN)NC(=O)[C@H](C)NC(=O)[C@H](CCCNC(=N)N)NC(=O)[C@H](CCC(N)=O)NC(=O)[C@H](CCC(=O)O)NC(=O)[C@H](CC(=O)O)NC(=O)[C@H](CC(C)C)NC(=O)[C@H](CCC(N)=O)NC(=O)[C@H](CCCCN)NC(=O)[C@H](CO)NC(=O)[C@H](CC(C)C)NC(=O)[C@H](CC(=O)O)NC(=O)[C@H](CO)NC(=O)[C@@H](NC(=O)[C@H](Cc1ccccc1)NC(=O)[C@@H](NC(=O)CNC(=O)[C@H](CCC(N)=O)NC(=O)C(C)(C)NC(=O)[C@@H](N)Cc1cnc[nH]1)[C@@H](C)O)[C@@H](C)O)C(=O)N[C@@H](CCC(=O)O)C(=O)N[C@@H](Cc1c[nH]c2ccccc12)C(=O)N[C@@H](CC(C)C)C(=O)NC(C)(C)C(=O)N[C@@H](C)C(=O)NCC(=O)NCC(=O)N1CCC[C@H]1C(=O)N[C@@H](CO)C(=O)N[C@@H](CO)C(=O)NCC(=O)N[C@@H](C)C(=O)N1CCC[C@H]1C(=O)N1CCC[C@H]1C(=O)N1CCC[C@H]1C(=O)N[C@@H](CO)C(N)=O` showed an IC50 in series [2] of 26 nM.
